Results published in ChEMBL document CHEMBL3046353, “Synthesis and fungicidal activity of some 5-membered heterocyclic derivatives containing benzimidazoles” (1993).
The source made the active and inactive calls. The rule behind the calls is not given here.

Tests used:
Avena sativa [1] = test: Pre-emergence herbicidal activity against Avena sativa; format: functional, organism-based
Avena sativa [2] = test: Herbicidal activity against Avena sativa under paddy conditions; format: functional, organism-based
Culex pipiens pallens = test: Insecticidal activity against Culex pipiens pallens (mosquito) at 3 to 5 ppm; format: functional, organism-based
Sagittaria latifolia [3] = test: Pre-emergence herbicidal activity against Sagittaria latifolia (broadleaf arrowhead); format: functional, organism-based
Abutilon theophrasti [4] = test: Post-emergence herbicidal activity against Abutilon theophrasti (velvetleaf); format: functional, organism-based
Oryza sativa [5] = test: Pre-emergence herbicidal activity against Oryza sativa (rice); format: functional, organism-based
Oryza sativa [6] = test: Herbicidal activity against Oryza sativa (rice) under paddy conditions; format: functional, organism-based
Schoenoplectus acutus [7] = test: Herbicidal activity against Schoenoplectus acutus (hardstem bulrush) under paddy conditions; format: functional, organism-based
Convolvulaceae [8] = test: Pre-emergence herbicidal activity against Convolvulaceae (morning glory family); format: functional, organism-based
Tetranychus cinnabarinus = test: Insecticidal activity against Tetranychus cinnabarinus (carmine spider mite); format: functional, organism-based
Musca domestica = test: Insecticidal activity against Musca domestica (house fly); format: functional, organism-based
Sagittaria latifolia [9] = test: Herbicidal activity against Sagittaria latifolia (broadleaf arrowhead) under paddy conditions; format: functional, organism-based
Oryza sativa [10] = test: Post-emergence herbicidal activity against Oryza sativa (rice); format: functional, organism-based
Convolvulaceae [11] = test: Post-emergence herbicidal activity against Convolvulaceae (morning glory family); format: functional, organism-based
Echinochloa crus-galli [12] = test: Herbicidal activity against Echinochloa crus-galli (barnyard grass) under paddy conditions; format: functional, organism-based
Convolvulaceae [13] = test: Herbicidal activity against Convolvulaceae (morning glory family) under paddy conditions; format: functional, organism-based
Echinochloa crus-galli [14] = test: Post-emergence herbicidal activity against Echinochloa crus-galli (barnyard grass); format: functional, organism-based
Helminthosporium = test: Fungicidal activity against Helminthosporium oryzae at 500 ppm after 7 days by poisoned food technique; format: functional; conditions: 168 h, read-out: GI
How it was run: (§1)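 Cultures kept on potato dextrose agar. Each compound, dissolved in acetone, was added to potato dextrose agar at a final 500 ppm (w/v) (poisoned food technique). A disc cut from the periphery of a seven-day-old culture was inoculated onto each set. Control sets held potato dextrose agar only. The read-out is percentage inhibition of fungal growth relative to control.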

Spodoptera litura = test: Insecticidal activity against Spodoptera litura; format: functional, organism-based
Rhizoctonia solani = test: Fungicidal activity against Rhizoctonia solani at 500 ppm after 7 days by poisoned food technique; format: functional; conditions: 168 h, read-out: GI; how it was run: as §1
Echinochloa crus-galli [15] = test: Pre-emergence herbicidal activity against Echinochloa crus-galli (barnyard grass); format: functional, organism-based
Avena sativa [16] = test: Post-emergence herbicidal activity against Avena sativa; format: functional, organism-based
Schoenoplectus acutus [17] = test: Post-emergence herbicidal activity against Schoenoplectus acutus (hardstem bulrush); format: functional, organism-based
Sagittaria latifolia [18] = test: Post-emergence herbicidal activity against Sagittaria latifolia (broadleaf arrowhead); format: functional, organism-based
Abutilon theophrasti [19] = test: Pre-emergence herbicidal activity against Abutilon theophrasti (velvetleaf); format: functional, organism-based
Schoenoplectus acutus [20] = test: Pre-emergence herbicidal activity against Schoenoplectus acutus (hardstem bulrush); format: functional, organism-based

## Nn1c(SCc2nc3ccccc3[nH]2)nnc1-c1ccc(Cl)cc1
Avena sativa [1]
  Activity: inactive
Avena sativa [2]
  Activity: inactive
Culex pipiens pallens
  Activity: Active
Sagittaria latifolia [3]
  Activity: inactive
Abutilon theophrasti [4]
  Activity: inactive
Oryza sativa [5]
  Activity: inactive
Oryza sativa [6]
  Activity: inactive
Schoenoplectus acutus [7]
  Activity: inactive
Convolvulaceae [8]
  Activity: inactive
Tetranychus cinnabarinus
  Activity: inactive
Musca domestica
  Activity: inactive
Sagittaria latifolia [9]
  Activity: inactive
Oryza sativa [10]
  Activity: inactive
Convolvulaceae [11]
  Activity: inactive
Echinochloa crus-galli [12]
  Activity: inactive
Convolvulaceae [13]
  Activity: inactive
Echinochloa crus-galli [14]
  Activity: inactive
Helminthosporium
  inhibition of growth at 500 ppm: 45.3%
Spodoptera litura
  Activity: inactive
Rhizoctonia solani
  inhibition of growth at 500 ppm: 20%
Echinochloa crus-galli [15]
  Activity: inactive
Avena sativa [16]
  Activity: inactive
Schoenoplectus acutus [17]
  Activity: inactive
Sagittaria latifolia [18]
  Activity: inactive
Abutilon theophrasti [19]
  Activity: inactive
Schoenoplectus acutus [20]
  Activity: inactive

## Clc1ccccc1-c1nnc(SCc2nc3ccccc3[nH]2)o1
Avena sativa [1]
  Activity: inactive
Avena sativa [2]
  Activity: inactive
Culex pipiens pallens
  Activity: Active
Sagittaria latifolia [3]
  Activity: inactive
Abutilon theophrasti [4]
  Activity: inactive
Oryza sativa [5]
  Activity: inactive
Oryza sativa [6]
  Activity: inactive
Schoenoplectus acutus [7]
  Activity: inactive
Convolvulaceae [8]
  Activity: inactive
Tetranychus cinnabarinus
  Activity: inactive
Musca domestica
  Activity: inactive
Sagittaria latifolia [9]
  Activity: inactive
Oryza sativa [10]
  Activity: inactive
Convolvulaceae [11]
  Activity: inactive
Echinochloa crus-galli [12]
  Activity: inactive
Convolvulaceae [13]
  Activity: inactive
Echinochloa crus-galli [14]
  Activity: inactive
Helminthosporium
  inhibition of growth at 500 ppm: 75%
Spodoptera litura
  Activity: inactive
Rhizoctonia solani
  inhibition of growth at 500 ppm: 56.2%
Echinochloa crus-galli [15]
  Activity: inactive
Avena sativa [16]
  Activity: inactive
Schoenoplectus acutus [17]
  Activity: inactive
Sagittaria latifolia [18]
  Activity: inactive
Abutilon theophrasti [19]
  Activity: inactive
Schoenoplectus acutus [20]
  Activity: inactive

## Cc1ccc2[nH]c(CSc3nnc(-c4cccc(Cl)c4)n3N)nc2c1
Avena sativa [1]
  Activity: inactive
Avena sativa [2]
  Activity: inactive
Culex pipiens pallens
  Activity: Active
Sagittaria latifolia [3]
  Activity: inactive
Abutilon theophrasti [4]
  Activity: inactive
Oryza sativa [5]
  Activity: inactive
Oryza sativa [6]
  Activity: inactive
Schoenoplectus acutus [7]
  Activity: inactive
Convolvulaceae [8]
  Activity: inactive
Tetranychus cinnabarinus
  Activity: inactive
Musca domestica
  Activity: inactive
Sagittaria latifolia [9]
  Activity: inactive
Oryza sativa [10]
  Activity: inactive
Convolvulaceae [11]
  Activity: inactive
Echinochloa crus-galli [12]
  Activity: inactive
Convolvulaceae [13]
  Activity: inactive
Echinochloa crus-galli [14]
  Activity: inactive
Helminthosporium
  inhibition of growth at 500 ppm: 82.5%
Spodoptera litura
  Activity: inactive
Rhizoctonia solani
  inhibition of growth at 500 ppm: 71.2%
Echinochloa crus-galli [15]
  Activity: inactive
Avena sativa [16]
  Activity: inactive
Schoenoplectus acutus [17]
  Activity: inactive
Sagittaria latifolia [18]
  Activity: inactive
Abutilon theophrasti [19]
  Activity: inactive
Schoenoplectus acutus [20]
  Activity: inactive
